Experimental data: publication PMC10407628 (Computational and Structural Biotechnology Journal, 2023)
Ends that are not written are not given here. Peptide text beside a SMILES is read from it. * marks the point of attachment. FITC = O=C1OC2(c3ccc(O)cc3Oc3cc(O)ccc32)c2ccc(NC(=S)*)cc21

How the values were obtained:
FITC-Bmf BH3 = assay: fluorescence polarisation
FITC-Bim BH3 = assay: fluorescence polarisation
Mcl-1 (Mcl-1ΔN170ΔC23) = Mcl-1 (Mcl-1ΔN170ΔC23) (Homo sapiens, UniProt Q07820); assay: Fluorescence polarization assay; format: binding
Chain of Mcl-1 (Mcl-1ΔN170ΔC23) (Q07820 171-327 limits assumed, stated change not applied): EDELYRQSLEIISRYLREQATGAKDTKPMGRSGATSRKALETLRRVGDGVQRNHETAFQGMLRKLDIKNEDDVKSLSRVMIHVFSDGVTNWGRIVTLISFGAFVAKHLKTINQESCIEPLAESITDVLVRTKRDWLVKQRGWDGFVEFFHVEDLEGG
Outline: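 Human Mcl-1ΔN170ΔC23 was expressed His-SUMO-tagged in E. coli Rosetta BL21(DE3), Ni-purified, ULP1-cleaved, then SEC-purified. Protein was serially diluted in 20 mM Tris pH 8.0, 50 mM NaCl with FITC-labelled BH3 peptide (10 nM), shaken 1 min, and incubated 10 min at room temperature in the dark. Polarization (mP) was read in at least three replicates, and Kd was obtained by sigmoidal dose-response nonlinear regression.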

Bcl-xLΔC25ΔLoop = Bcl-xLΔC25ΔLoop (human, UniProt Q07817-1 1-208, removes the unstructured loop between residues 46–82); assay: crystal structure
Bcl-2ΔC32ΔLoop = molecular target: T1, Bcl-2ΔC32ΔLoop (human, UniProt P10415;Q07817); assay: crystal structure
T1 chain: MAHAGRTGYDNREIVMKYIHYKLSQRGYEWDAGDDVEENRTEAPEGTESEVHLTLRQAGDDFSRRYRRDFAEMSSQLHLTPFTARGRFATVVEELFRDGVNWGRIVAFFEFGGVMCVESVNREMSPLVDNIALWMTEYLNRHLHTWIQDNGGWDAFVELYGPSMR

R139A Bcl-xL = R139A Bcl-xL (human, UniProt Q07817-1 1-208, R139A); assay: fluorescence polarisation
R146A Bcl-2 = R146A Bcl-2 (human, UniProt P10415 1-207, R146A); assay: fluorescence polarisation
Chain of R146A Bcl-2 (P10415 1-207 R146A): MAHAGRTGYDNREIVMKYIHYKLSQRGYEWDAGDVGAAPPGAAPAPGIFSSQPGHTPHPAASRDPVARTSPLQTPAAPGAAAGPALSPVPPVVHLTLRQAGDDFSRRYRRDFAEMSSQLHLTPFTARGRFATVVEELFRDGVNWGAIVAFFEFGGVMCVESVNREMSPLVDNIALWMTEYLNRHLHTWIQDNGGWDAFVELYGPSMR

Bcl-2ΔC32 = Bcl-2ΔC32 (human, UniProt P10415 1-207); assay: fluorescence polarisation
Bcl-xLΔC25 = Bcl-xLΔC25 (human, UniProt Q07817-1 1-208); assay: fluorescence polarisation

Molecule: Mcl-1ΔN170ΔC23 (from UniProt Q07820 171-327) (domain or fragment)
- Kd (FITC-Bmf BH3): 185 nM
- Kd (FITC-Bim BH3): 5.8 nM

Molecule: Mcl-1 with Ala-227 substituted by Asp (from UniProt Q07820 171-327) (domain or fragment)
- Kd (FITC-Bmf BH3): 49 nM

Molecule: CC[C@H](C)[C@H](NC(=O)[C@H](CS)NC(=O)[C@H](CCC(N)=O)NC(=O)[C@H](CC(C)C)NC(=O)[C@H](CCCCN)NC(=O)[C@H](CCCNC(=N)N)NC(=O)[C@H](C)NC(=O)[C@@H](NC(=O)[C@H](CCC(N)=O)NC(=O)[C@@H](NC(=O)[C@H](CCC(=O)O)NC(=O)[C@H](C)NC(=O)[C@H](CCC(N)=O)NC(=O)[C@H](Cc1c[nH]cn1)NC(=S)Nc1ccc2c(c1)C(=O)OC21c2ccc(O)cc2Oc2cc(O)ccc21)C(C)C)[C@@H](C)CC)C(=O)N[C@@H](C)C(=O)N[C@@H](CC(=O)O)C(=O)N[C@@H](CCC(N)=O)C(=O)N[C@@H](Cc1ccccc1)C(=O)N[C@@H](Cc1c[nH]cn1)C(=O)N[C@@H](CCCNC(=N)N)C(=O)N[C@@H](CC(C)C)C(=O)N[C@@H](Cc1c[nH]cn1)C(=O)N[C@H](C(=O)N[C@@H](CCC(N)=O)C(=O)N[C@@H](CCC(N)=O)C(=O)O)C(C)C [FITC-Bmf BH3] ({FITC}-HQAEVQIARKLQCIADQFHRLHVQQ-OH)
- Kd (Mcl-1 (Mcl-1ΔN170ΔC23)): 185 nM

Molecule: HQAEVQIARKLQCIADQFHRLHVQQ [25-mer Bmf BH3 peptide]
- binding result (Bcl-xLΔC25ΔLoop): binds

Molecule: EVQIARKLQCIADQFHRLHVQ [21-mer Bmf BH3 peptide]
- binding result (Bcl-2ΔC32ΔLoop): binds

Molecule: {FITC}-HQAEVQIARKLQCIADQFHRLHVQQ [FITC-Bmf BH3]
- Kd (R139A Bcl-xL): 1240 nM
- Kd (R146A Bcl-2): 623 nM
- Kd (Bcl-2ΔC32): 5.2 ± 0.3 nM
- Kd (Bcl-xLΔC25): 5.1 ± 0.4 nM
